Test results: ChEMBL document CHEMBL3259728, “Design, synthesis and biological evaluation of some novel substituted quinazolines as antitumor agents” (2014)

Columns and labels:
Type in all cases: functional
T47D = assay: Growth inhibition of human T47D cells at 10 uM after 48 hrs by SRB assay; settings: read-out: GI
How it was run: (§1)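 NCI-60 primary one-dose screen run at the US NCI, with human tumour lines from nine cancer types. Compound added once at 10^-5 M, followed by 48 h incubation. End point was sulforhodamine B protein staining read spectrophotometrically. Result given as percent growth of treated cells against untreated controls, reported as % growth inhibition.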

[1] = Growth inhibition of human BT549 cells at 10 uM after 48 hrs by SRB assay; settings: BT-549, 48 h, read-out: GI
How it was run: (§2)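 NCI primary one-dose screen. A single concentration of 10^-5 M was added to the cell culture, followed by 48 h incubation and an SRB protein-dye endpoint read spectrophotometrically. Results are growth percentage relative to untreated control cells, reported as % growth inhibition.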

[2] = Growth inhibition of human Hs578T cells at 10 uM after 48 hrs by SRB assay; settings: Hs-578T, read-out: GI; how it was run: as §1
MDA-MB-231 = assay: Growth inhibition of human MDA-MB-231 cells at 10 uM after 48 hrs by SRB assay; settings: MDA-MB-231, 48 h, read-out: GI; how it was run: as §1
MCF7 = assay: Growth inhibition of human MCF7 cells at 10 uM after 48 hrs by SRB assay; settings: MCF7, 48 h, read-out: GI; how it was run: as §1
DU-145 = assay: Growth inhibition of human DU145 cells at 10 uM after 48 hrs by SRB assay; settings: DU-145, 48 h, read-out: GI; how it was run: as §1
PC-3 = assay: Growth inhibition of human PC3 cells at 10 uM after 48 hrs by SRB assay; settings: PC-3, 48 h, read-out: GI; how it was run: as §1
[3] = Growth inhibition of human UO31 cells at 10 uM after 48 hrs by SRB assay; settings: UO-31, 48 h, read-out: GI; how it was run: as §1
SN12C = assay: Growth inhibition of human SN12C cells at 10 uM after 48 hrs by SRB assay; settings: read-out: GI; how it was run: as §1
[4] = Growth inhibition of human RXF393 cells at 10 uM after 48 hrs by SRB assay; settings: RXF 393, 48 h, read-out: GI; how it was run: as §1
786-0 = assay: Growth inhibition of human 786-0 cells at 10 uM after 48 hrs by SRB assay; settings: 786-0, 48 h, read-out: GI; how it was run: as §2
[5] = Growth inhibition of human NCI-ADR-RES cells at 10 uM after 48 hrs by SRB assay; settings: read-out: GI; how it was run: as §1
[6] = Growth inhibition of human OVCAR5 cells at 10 uM after 48 hrs by SRB assay; settings: OVCAR-5, 48 h, read-out: GI; how it was run: as §1
[7] = Growth inhibition of human OVCAR3 cells at 10 uM after 48 hrs by SRB assay; settings: OVCAR-3, 48 h, read-out: GI; how it was run: as §1
IGROV-1 = assay: Growth inhibition of human IGROV1 cells at 10 uM after 48 hrs by SRB assay; settings: IGROV-1, 48 h, read-out: GI; how it was run: as §1
SK-MEL-5 = assay: Growth inhibition of human SK-MEL-5 cells at 10 uM after 48 hrs by SRB assay; settings: SK-MEL-5, 48 h, read-out: GI; how it was run: as §1
MDA-MB-435 = assay: Growth inhibition of human MDA-MB-435 cells at 10 uM after 48 hrs by SRB assay; settings: MDA-MB-435, 48 h, read-out: GI; how it was run: as §1
M14 = assay: Growth inhibition of human M14 cells at 10 uM after 48 hrs by SRB assay; settings: M14, 48 h, read-out: GI; how it was run: as §1
Malme-3M = assay: Growth inhibition of human MALME-3M cells at 10 uM after 48 hrs by SRB assay; settings: read-out: GI; how it was run: as §1
U-251 = assay: Growth inhibition of human U251 cells at 10 uM after 48 hrs by SRB assay; settings: U-251, 48 h, read-out: GI; how it was run: as §1
SNB-75 = assay: Growth inhibition of human SNB75 cells at 10 uM after 48 hrs by SRB assay; settings: SNB-75, 48 h, read-out: GI; how it was run: as §1
SNB-19 = assay: Growth inhibition of human SNB19 cells at 10 uM after 48 hrs by SRB assay; settings: SNB-19, 48 h, read-out: GI; how it was run: as §1
[8] = Growth inhibition of human SF539 cells at 10 uM after 48 hrs by SRB assay; settings: SF-539, 48 h, read-out: GI; how it was run: as §1
SW-620 = assay: Growth inhibition of human SW620 cells at 10 uM after 48 hrs by SRB assay; settings: SW-620, 48 h, read-out: GI; how it was run: as §1
KM12 = assay: Growth inhibition of human KM12 cells at 10 uM after 48 hrs by SRB assay; settings: KM12, 48 h, read-out: GI; how it was run: as §1
HT-29 = assay: Growth inhibition of human HT-29 cells at 10 uM after 48 hrs by SRB assay; settings: HT-29, 48 h, read-out: GI; how it was run: as §1
[9] = Growth inhibition of human HCT15 cells at 10 uM after 48 hrs by SRB assay; settings: HCT-15, 48 h, read-out: GI; how it was run: as §1
COLO 205 = assay: Growth inhibition of human COLO205 cells at 10 uM after 48 hrs by SRB assay; settings: COLO 205, 48 h, read-out: GI; how it was run: as §2
NCI-H522 = assay: Growth inhibition of human NCI-H522 cells at 10 uM after 48 hrs by SRB assay; settings: NCI-H522, 48 h, read-out: GI; how it was run: as §1
NCI-H322M = assay: Growth inhibition of human NCI-H322M cells at 10 uM after 48 hrs by SRB assay; settings: read-out: GI; how it was run: as §1
NCI-H23 = assay: Growth inhibition of human NCI-H23 cells at 10 uM after 48 hrs by SRB assay; settings: NCI-H23, 48 h, read-out: GI; how it was run: as §1
[10] = Growth inhibition of human HOP92 cells at 10 uM after 48 hrs by SRB assay; settings: HOP-92, 48 h, read-out: GI; how it was run: as §1
NCI-H226 = assay: Growth inhibition of human NCI-H226 cells at 10 uM after 48 hrs by SRB assay; settings: NCI-H226, 48 h, read-out: GI; how it was run: as §1
HOP-62 = assay: Growth inhibition of human HOP62 cells at 10 uM after 48 hrs by SRB assay; settings: HOP-62, 48 h, read-out: GI; how it was run: as §1
[11] = Growth inhibition of human EKVX cells at 10 uM after 48 hrs by SRB assay; settings: read-out: GI; how it was run: as §1
[12] = Growth inhibition of human OVCAR8 cells at 10 uM after 48 hrs by SRB assay; settings: OVCAR-8, 48 h, read-out: GI; how it was run: as §1
SK-MEL-28 = assay: Growth inhibition of human SK-MEL-28 cells at 10 uM after 48 hrs by SRB assay; settings: SK-MEL-28, 48 h, read-out: GI; how it was run: as §1
SR = assay: Growth inhibition of human SR cells at 10 uM after 48 hrs by SRB assay; settings: read-out: GI; how it was run: as §1
CCRF-CEM = assay: Growth inhibition of human CCRF-CEM cells at 10 uM after 48 hrs by SRB assay; settings: read-out: GI; how it was run: as §2

Structure (SMILES): Cc1ccc(C(=O)Nc2ccc(Cl)cc2C(=O)Nc2ccccc2)cc1
- inhibition of growth at 10 µM (T47D): 20%
- inhibition of growth at 10 µM [1]: < 10%
- inhibition of growth at 10 µM [2]: < 10%
- inhibition of growth at 10 µM (MDA-MB-231): 16%
- inhibition of growth at 10 µM (MCF7): 11%
- inhibition of growth at 10 µM (DU-145): < 10%
- inhibition of growth at 10 µM (PC-3): 15%
- inhibition of growth at 10 µM [3]: < 10%
- inhibition of growth at 10 µM (SN12C): < 10%
- inhibition of growth at 10 µM [4]: < 10%
- inhibition of growth at 10 µM (786-0): < 10%
- inhibition of growth at 10 µM [5]: < 10%
- inhibition of growth at 10 µM [6]: 14%
- inhibition of growth at 10 µM [7]: < 10%
- inhibition of growth at 10 µM (IGROV-1): < 10%
- inhibition of growth at 10 µM (SK-MEL-5): 13%
- inhibition of growth at 10 µM (MDA-MB-435): 11%
- inhibition of growth at 10 µM (M14): < 10%
- inhibition of growth at 10 µM (Malme-3M): 12%
- inhibition of growth at 10 µM (U-251): 14%
- inhibition of growth at 10 µM (SNB-75): 28%
- inhibition of growth at 10 µM (SNB-19): 13%
- inhibition of growth at 10 µM [8]: 29%
- inhibition of growth at 10 µM (SW-620): < 10%
- inhibition of growth at 10 µM (KM12): < 10%
- inhibition of growth at 10 µM (HT-29): < 10%
- inhibition of growth at 10 µM [9]: 11%
- inhibition of growth at 10 µM (COLO 205): < 10%
- inhibition of growth at 10 µM (NCI-H522): 21%
- inhibition of growth at 10 µM (NCI-H322M): < 10%
- inhibition of growth at 10 µM (NCI-H23): < 10%
- inhibition of growth at 10 µM [10]: < 10%
- inhibition of growth at 10 µM (NCI-H226): < 10%
- inhibition of growth at 10 µM (HOP-62): 29%
- inhibition of growth at 10 µM [11]: < 10%
- inhibition of growth at 10 µM [12]: < 10%
- inhibition of growth at 10 µM (SK-MEL-28): < 10%

Structure (SMILES): Cc1ccc(C(=O)Nc2ccc(Cl)cc2C(=O)NCc2ccccc2)cc1
- inhibition of growth at 10 µM (T47D): < 10%
- inhibition of growth at 10 µM [1]: < 10%
- inhibition of growth at 10 µM [2]: 21%
- inhibition of growth at 10 µM (MDA-MB-231): < 10%
- inhibition of growth at 10 µM (MCF7): 47%
- inhibition of growth at 10 µM (DU-145): < 10%
- inhibition of growth at 10 µM (PC-3): 24%
- inhibition of growth at 10 µM [3]: 24%
- inhibition of growth at 10 µM (SN12C): < 10%
- inhibition of growth at 10 µM [4]: 13%
- inhibition of growth at 10 µM (786-0): < 10%
- inhibition of growth at 10 µM [5]: 28%
- inhibition of growth at 10 µM [6]: < 10%
- inhibition of growth at 10 µM [7]: < 10%
- inhibition of growth at 10 µM (IGROV-1): 16%
- inhibition of growth at 10 µM (SK-MEL-5): 22%
- inhibition of growth at 10 µM (MDA-MB-435): 98%
- inhibition of growth at 10 µM (M14): 26%
- inhibition of growth at 10 µM (Malme-3M): 12%
- inhibition of growth at 10 µM (U-251): 19%
- inhibition of growth at 10 µM (SNB-75): 33%
- inhibition of growth at 10 µM (SNB-19): < 10%
- inhibition of growth at 10 µM [8]: 16%
- inhibition of growth at 10 µM (SW-620): 42%
- inhibition of growth at 10 µM (KM12): 40%
- inhibition of growth at 10 µM (HT-29): 77%
- inhibition of growth at 10 µM [9]: 43%
- inhibition of growth at 10 µM (COLO 205): < 10%
- inhibition of growth at 10 µM (NCI-H522): 47%
- inhibition of growth at 10 µM (NCI-H322M): < 10%
- inhibition of growth at 10 µM (NCI-H23): < 10%
- inhibition of growth at 10 µM [10]: < 10%
- inhibition of growth at 10 µM (NCI-H226): < 10%
- inhibition of growth at 10 µM (HOP-62): 12%
- inhibition of growth at 10 µM [11]: 20%
- inhibition of growth at 10 µM (SR): 63%
- inhibition of growth at 10 µM (CCRF-CEM): 27%
- inhibition of growth at 10 µM [12]: 13%
- inhibition of growth at 10 µM (SK-MEL-28): 17%
